Consider one compound from ChEMBL document CHEMBL4354866, “TREK Channel Family Activator with a Well-Defined Structure-Activation Relationship for Pain and Neurogenic Inflammation” (J Med Chem, 2020).

Active and inactive are the calls of the source. The rule behind the calls is not given here.

This test has as its target T1, Potassium channel subfamily K member 13 (Homo sapiens) (UniProt Q9HB14).
T1 sequence (whole entry): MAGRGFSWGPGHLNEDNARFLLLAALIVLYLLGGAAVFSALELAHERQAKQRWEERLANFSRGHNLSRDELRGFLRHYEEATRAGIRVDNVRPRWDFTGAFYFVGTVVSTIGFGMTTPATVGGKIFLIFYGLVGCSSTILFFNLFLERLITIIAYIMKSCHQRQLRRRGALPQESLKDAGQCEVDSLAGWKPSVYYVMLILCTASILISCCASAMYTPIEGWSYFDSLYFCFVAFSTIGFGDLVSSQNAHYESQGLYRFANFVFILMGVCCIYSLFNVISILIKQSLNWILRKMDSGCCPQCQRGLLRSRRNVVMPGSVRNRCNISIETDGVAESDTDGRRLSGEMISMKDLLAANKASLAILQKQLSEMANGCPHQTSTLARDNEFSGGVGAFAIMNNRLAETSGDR
The test is described as follows: Activation of recombinant human THIK1 expressed in HEK293T cells assessed as increase in K+ current amplitude at 10 uM by whole cell voltage clamp electrophysiological analysis. The class given is cell-based. The essentials:
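HEK-293T cells transiently transfected with the human K2P channel. Whole-cell clamp at -60 mV, 500-ms ramp -120 to +60 mV. Pipette 140 KCl (pH 7.4), external 145 NaCl/4 KCl (pH 7.3). Compound 10 μM, diluted from 10 mM DMSO stock into external solution.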

Take `Cc1ccc2nc(-c3ccc(NC(=O)[C@@H]4CC[C@H](C(=O)O)C4)cc3)sc2c1`: the outcome was Active.
